Reference: ChEMBL document CHEMBL2401736, “HCV NS5A replication complex inhibitors. Part 5: discovery of potent and pan-genotypic glycinamide cap derivatives” (Bioorg Med Chem Lett, 2013)

Assays:
[1] = Clearance in rat at 2 mg/kg, iv after 4 hrs; type: ADME, organism-based; design: dose 2 mg/kg, route intravenous; settings: in vivo
In short: (§1)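 Rat 4 h PK screen: 2 mg/kg IV and 5 mg/kg PO, each dose as its line states. Plasma sampled 5 times (0.17, 0.5, 1, 2 and 4 h); n = 2 rats.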

Hepatitis C virus [2] = experiment: Antiviral activity against Hepatitis C virus genotype 1b by FRET assay; type: functional, organism-based, Hepacivirus hominis
In short: (§2)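 EC50 values are means of at least two experiments, with at most threefold variation between them.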

[3] = Metabolic stability in rat liver microsomes assessed as compound remaining after 10 mins; type: ADME, Microsome; settings: read-out: Stability
In short: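 Compound incubated with rat liver microsomes for 10 min; read-out is the percentage of parent remaining.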

Hepatitis C virus [4] = experiment: Antiviral activity against Hepatitis C virus genotype 1a by ELISA; type: functional, organism-based, Hepacivirus hominis, subtype 1a; in short: as §2
[5] = Permeability of the compound across human Caco2 cells; type: ADME, cell-based; settings: Caco-2, read-out: permeability
[6] = (§3) AUC (0 to 4 hrs) in rat at 5 mg/kg, po; type: ADME, organism-based, Plasma; design: time < 4 hr, dose 5 mg/kg, route oral; settings: plasma; in short: as §1
[7] = test system: Bovine viral diarrhea virus 1; experiment: Antiviral activity against Bovine viral diarrhea virus by luciferase assay; type: functional, organism-based; in short: as §2
[8] = AUC (0 to 4 hrs) in rat at 2 mg/kg, iv; type: ADME, organism-based; design: time < 4 hr, dose 2 mg/kg, route intravenous; settings: plasma; in short: as §1
Rattus norvegicus = experiment: as §3; type: ADME, organism-based, Plasma; design: time < 4 hr, dose 5 mg/kg, route oral; settings: in vivo, 4 h, BLD = below limit of detection; in short: as §1

| Structure (SMILES) | clearance [1] | EC50 (Hepatitis C virus [2]; Hepatitis C virus, genotype 1b) | remaining at 10 min [3] | EC50 (Hepatitis C virus [4]; Hepatitis C virus, subtype 1a) | Papp [5] | AUC(0-t) at 4 h [6] | EC50 ([7]; Bovine viral diarrhea virus isolates and strains) | AUC(0-t) at 4 h [8] | EC50 (Hepatitis C virus [2]) | EC50 (Hepatitis C virus [4]) | AUC (Rattus norvegicus) | EC50 [7] |
| --- | --- | --- | --- | --- | --- | --- | --- | --- | --- | --- | --- | --- |
| CC(=O)N[C@H](C(=O)N1CCC[C@H]1C(=O)Nc1ccc(C#Cc2ccc(NC(=O)[C@@H]3CCCN3C(=O)[C@@H](NC(C)=O)c3ccccc3)cc2)cc1)c1ccccc1 | 13.3 mL/min/kg | 0.005 nM | 100% | 24 nM | < 1.5 ×10⁻⁶ cm/s | 0.093 µM·h | > 10000 nM | 2.11 µM·h |  |  |  |  |
| CN1CCN(C(C(=O)N2CCC[C@H]2C(=O)Nc2ccc(C#Cc3ccc(NC(=O)[C@@H]4CCCN4C(=O)C(c4ccccc4)N4CCN(C)CC4)cc3)cc2)c2ccccc2)CC1 (stereo in doubt; 5i.1) |  |  | 100% |  | < 1.5 ×10⁻⁶ cm/s |  |  |  | 0.152 nM | < 4.6 nM | BLD | > 3330 nM |
